Results published in ChEMBL document CHEMBL4622996, “Discovery of Vixotrigine: A Novel Use-Dependent Sodium Channel Blocker for the Treatment of Trigeminal Neuralgia” (ACS Med Chem Lett, 2020).

Columns and labels:
Cytochrome P450 2A6 = target: T1, Cytochrome P450 2A6 (Homo sapiens, UniProt P11509); test: Inhibition of CYP2A6 (unknown origin); format: ADME
T1 sequence (P11509 whole entry): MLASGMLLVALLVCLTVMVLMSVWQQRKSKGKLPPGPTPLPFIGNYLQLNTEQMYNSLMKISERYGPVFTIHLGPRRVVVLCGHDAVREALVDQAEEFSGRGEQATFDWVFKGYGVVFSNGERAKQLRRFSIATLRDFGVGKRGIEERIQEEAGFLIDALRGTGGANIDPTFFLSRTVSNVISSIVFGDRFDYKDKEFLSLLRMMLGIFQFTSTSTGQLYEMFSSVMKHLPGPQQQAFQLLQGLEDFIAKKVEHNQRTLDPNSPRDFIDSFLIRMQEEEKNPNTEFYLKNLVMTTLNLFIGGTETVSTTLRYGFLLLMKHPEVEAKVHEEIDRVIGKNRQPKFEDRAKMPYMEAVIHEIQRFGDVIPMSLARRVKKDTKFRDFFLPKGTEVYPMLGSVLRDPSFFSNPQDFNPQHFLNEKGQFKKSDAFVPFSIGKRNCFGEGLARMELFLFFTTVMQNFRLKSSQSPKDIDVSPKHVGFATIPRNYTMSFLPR

[1] = target: T2, Solute carrier family 22 member 2 (Homo sapiens, UniProt O15244); test: Inhibition of OCT2 (unknown origin)
T2 sequence (O15244 whole entry): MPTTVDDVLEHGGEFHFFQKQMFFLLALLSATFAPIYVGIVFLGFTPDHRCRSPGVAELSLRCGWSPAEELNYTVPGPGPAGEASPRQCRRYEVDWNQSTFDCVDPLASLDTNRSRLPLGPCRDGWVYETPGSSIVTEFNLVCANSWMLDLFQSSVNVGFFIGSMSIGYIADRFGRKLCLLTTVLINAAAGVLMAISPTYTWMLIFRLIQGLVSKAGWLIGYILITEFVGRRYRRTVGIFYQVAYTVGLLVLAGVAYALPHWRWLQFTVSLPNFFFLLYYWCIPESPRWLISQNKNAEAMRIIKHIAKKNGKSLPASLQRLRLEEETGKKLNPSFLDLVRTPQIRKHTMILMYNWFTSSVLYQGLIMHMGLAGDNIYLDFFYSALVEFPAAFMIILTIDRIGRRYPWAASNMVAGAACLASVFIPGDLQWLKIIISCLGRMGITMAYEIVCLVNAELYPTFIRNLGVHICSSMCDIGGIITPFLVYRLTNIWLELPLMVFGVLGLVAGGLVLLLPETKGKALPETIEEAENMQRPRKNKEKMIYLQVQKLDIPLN

Cytochrome P450 2B6 = target: T3, Cytochrome P450 2B6 (Homo sapiens, UniProt P20813); test: Inhibition of CYP2B6 (unknown origin); format: ADME
T3 sequence (P20813 whole entry): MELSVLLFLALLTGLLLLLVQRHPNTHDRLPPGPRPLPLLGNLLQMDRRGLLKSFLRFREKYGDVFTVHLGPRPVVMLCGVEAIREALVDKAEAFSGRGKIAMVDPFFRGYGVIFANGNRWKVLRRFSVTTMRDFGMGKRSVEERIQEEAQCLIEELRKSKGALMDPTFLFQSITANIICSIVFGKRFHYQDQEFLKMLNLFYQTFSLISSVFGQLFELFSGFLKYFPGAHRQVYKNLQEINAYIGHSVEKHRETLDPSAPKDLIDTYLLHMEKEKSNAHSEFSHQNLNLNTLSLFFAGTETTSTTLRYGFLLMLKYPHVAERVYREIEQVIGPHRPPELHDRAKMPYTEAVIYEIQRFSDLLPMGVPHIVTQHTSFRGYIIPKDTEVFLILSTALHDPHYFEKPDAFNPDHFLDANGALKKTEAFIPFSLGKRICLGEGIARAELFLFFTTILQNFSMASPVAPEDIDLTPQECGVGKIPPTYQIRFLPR

[2] = target: T4, Amine oxidase [flavin-containing] B (Homo sapiens, UniProt P27338); test: Inhibition of MAO-B (unknown origin)
T4 sequence (P27338 whole entry): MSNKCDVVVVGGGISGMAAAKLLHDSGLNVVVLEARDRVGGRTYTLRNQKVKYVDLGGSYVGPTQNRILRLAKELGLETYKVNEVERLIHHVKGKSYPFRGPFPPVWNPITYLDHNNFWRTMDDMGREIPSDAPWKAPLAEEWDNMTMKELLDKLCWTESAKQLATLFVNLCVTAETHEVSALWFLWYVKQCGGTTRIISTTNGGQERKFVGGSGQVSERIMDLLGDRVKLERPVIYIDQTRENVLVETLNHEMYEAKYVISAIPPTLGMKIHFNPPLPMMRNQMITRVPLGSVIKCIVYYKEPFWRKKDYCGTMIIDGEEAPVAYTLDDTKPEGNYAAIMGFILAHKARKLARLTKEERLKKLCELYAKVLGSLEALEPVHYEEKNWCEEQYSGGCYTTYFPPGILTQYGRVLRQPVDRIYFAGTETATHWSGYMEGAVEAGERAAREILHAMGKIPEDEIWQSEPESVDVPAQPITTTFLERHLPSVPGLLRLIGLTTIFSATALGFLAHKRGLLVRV
Outline: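 MAO-B inhibition measured in human liver microsomes, reported as pIC50.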

[3] = target: ATP-dependent translocase ABCB1 (Homo sapiens, UniProt P08183); test: Inhibition of P-glycoprotein (unknown origin) upto 100 uM
ATP-dependent translocase ABCB1, sequence (P08183 whole entry): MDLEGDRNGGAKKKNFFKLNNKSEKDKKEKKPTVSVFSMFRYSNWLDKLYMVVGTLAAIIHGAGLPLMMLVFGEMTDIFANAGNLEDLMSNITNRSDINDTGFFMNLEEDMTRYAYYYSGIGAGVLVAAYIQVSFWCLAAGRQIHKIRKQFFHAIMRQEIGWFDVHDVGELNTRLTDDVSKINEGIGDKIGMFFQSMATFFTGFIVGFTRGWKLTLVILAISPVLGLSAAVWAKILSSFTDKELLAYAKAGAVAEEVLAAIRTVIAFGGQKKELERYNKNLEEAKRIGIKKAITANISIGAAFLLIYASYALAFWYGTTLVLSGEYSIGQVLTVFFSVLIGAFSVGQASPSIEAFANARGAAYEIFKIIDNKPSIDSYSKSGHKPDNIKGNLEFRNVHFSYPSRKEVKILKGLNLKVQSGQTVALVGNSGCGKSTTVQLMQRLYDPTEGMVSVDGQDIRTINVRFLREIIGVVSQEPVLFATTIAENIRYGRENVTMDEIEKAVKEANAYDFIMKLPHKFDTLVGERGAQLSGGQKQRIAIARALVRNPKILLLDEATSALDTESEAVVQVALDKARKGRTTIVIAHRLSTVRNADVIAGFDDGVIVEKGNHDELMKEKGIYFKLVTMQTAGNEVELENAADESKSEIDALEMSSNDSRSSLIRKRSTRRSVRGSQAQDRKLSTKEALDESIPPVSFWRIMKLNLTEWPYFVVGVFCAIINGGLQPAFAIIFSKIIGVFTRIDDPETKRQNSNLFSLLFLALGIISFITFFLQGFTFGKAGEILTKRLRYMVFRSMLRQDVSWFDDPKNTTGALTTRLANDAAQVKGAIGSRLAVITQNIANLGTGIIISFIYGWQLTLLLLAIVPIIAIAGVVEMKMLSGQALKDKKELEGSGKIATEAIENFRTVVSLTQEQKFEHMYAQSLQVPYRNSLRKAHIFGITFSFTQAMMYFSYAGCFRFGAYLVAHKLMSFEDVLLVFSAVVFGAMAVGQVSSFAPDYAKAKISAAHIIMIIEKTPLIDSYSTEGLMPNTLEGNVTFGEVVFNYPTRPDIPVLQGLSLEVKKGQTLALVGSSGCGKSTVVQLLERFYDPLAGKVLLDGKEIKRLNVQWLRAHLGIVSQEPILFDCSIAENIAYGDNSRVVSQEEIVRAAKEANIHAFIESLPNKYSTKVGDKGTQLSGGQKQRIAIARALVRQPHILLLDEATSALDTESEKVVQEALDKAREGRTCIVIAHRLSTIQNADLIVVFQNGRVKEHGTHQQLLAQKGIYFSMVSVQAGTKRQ

[4] = Total blood clearance in monkey blood at 0.5 mg/kg, iv; format: ADME, organism-based, Macaca mulatta; conditions: rhesus monkey
[5] = Tmax in dog at 3 mg/kg, po; format: ADME, organism-based, Canis lupus familiaris; conditions: in vivo
[6] = Apparent permeability in dog MDCK cells at pH 7.4; format: ADME, cell-based, Canis lupus familiaris
Outline: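 MDCK cell monolayer permeability measured at pH 7.4, reported as apparent permeability in nm/s.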

[7] = target: T5, Solute carrier organic anion transporter family member 1B1 (Homo sapiens, UniProt Q9Y6L6); test: Inhibition of OATP1B1 (unknown origin) upto 100 uM
T5 sequence (Q9Y6L6 whole entry): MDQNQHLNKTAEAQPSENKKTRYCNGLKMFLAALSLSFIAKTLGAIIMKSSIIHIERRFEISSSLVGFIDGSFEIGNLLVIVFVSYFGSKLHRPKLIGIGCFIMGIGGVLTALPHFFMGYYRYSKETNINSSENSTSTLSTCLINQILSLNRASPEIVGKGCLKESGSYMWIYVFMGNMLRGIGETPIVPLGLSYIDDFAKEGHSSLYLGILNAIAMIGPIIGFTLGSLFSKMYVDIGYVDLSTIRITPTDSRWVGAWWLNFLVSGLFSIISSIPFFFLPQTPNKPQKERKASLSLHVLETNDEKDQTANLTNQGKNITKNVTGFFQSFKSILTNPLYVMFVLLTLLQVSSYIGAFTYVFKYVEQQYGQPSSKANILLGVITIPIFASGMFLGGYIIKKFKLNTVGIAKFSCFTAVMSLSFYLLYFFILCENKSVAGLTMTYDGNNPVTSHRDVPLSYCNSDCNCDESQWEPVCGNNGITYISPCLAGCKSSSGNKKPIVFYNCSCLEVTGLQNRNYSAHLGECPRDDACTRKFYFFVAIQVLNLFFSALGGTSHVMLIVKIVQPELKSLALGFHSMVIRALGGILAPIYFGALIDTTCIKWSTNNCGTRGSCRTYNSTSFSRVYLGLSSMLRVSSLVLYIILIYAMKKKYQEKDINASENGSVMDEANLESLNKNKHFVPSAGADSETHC

IC50 (Cytochrome P450 2A6): > 100 µM | inhibition (INH) [1]: Not Active | IC50 (Cytochrome P450 2B6): 31 µM | IC50 [2]: 0.00398 µM | inhibition (INH) [3]: Not Active | clearance [4]: 5 mL/min/kg | Tmax [5]: 45 min | Papp [6]: 38.6 ×10⁻⁶ cm/s | inhibition (INH) [7]: Not Active
Structure (SMILES): Cl.NC(=O)[C@@H]1CC[C@H](c2ccc(OCc3ccccc3F)cc2)N1 [RAXATRIGINE HYDROCHLORIDE]
